# Screening data deposited in PubChem by several laboratories.
# KCNQ1 inh – inhibitors of human KCNQ1 channel, primary screen, cell-based, thallium flux, high-throughput; Potassium voltage-gated channel subfamily KQT member 1 (Homo sapiens), P51787; CHO-K1 KCNQ1, FluxOR thallium flux fluorescence; stronger effect = higher value; B-score at 10 µM; actives 1.3% (n = 310,000);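 active = compounds whose thallium flux B-score, printed positive for inhibition, exceeds three library SD while starting fluorescence stays within three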;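 also: channel opened by potassium depolarization with thallium stimulus after 20 min compound exposure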
# PHOSPHO1 inh – PubChem AID 1565; recombinant PHOSPHO1, absorbance phosphatase assay; Phosphoethanolamine/phosphocholine phosphatase (Homo sapiens), Q8TCT1; actives 1.1% (n = 290,000); inhibition, % at 13.3 µM; in the data active = inhibition above about 60%
# KCNQ1 pot – potentiators or activators of KCNQ1 channel, primary screen, cell-based, thallium flux, high-throughput. Potassium voltage-gated channel subfamily KQT member 1 (Homo sapiens), P51787. CHO-K1 KCNQ1, thallium flux FluxOR fluorescence; stronger effect = higher value. B-score at 10 µM. actives 0.35% (n = 310,000);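 active = fluorescence ratio B-score, a plate-corrected score, at least three library SD, with initial intensity B-score within 5 SD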
#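 assay system = CHO-K1 cells stably expressing KCNQ1 | medium = assay buffer, equal DMSO in all wells | timing = 37 °C overnight plating, 90-min dark dye load, 20-min compound pretreatment | measured by = kinetic FluxOR thallium fluorescence, 10-s 1-Hz baseline, 110-s post-stimulus read | measure = fluorescence change relative to baseline, converted to B score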
# KCNK9 inh – KCNK9 potassium channel inhibitors, primary screen, HEK293 cells, thallium flux; Potassium channel subfamily K member 9 (Homo sapiens), Q9NPC2; FluxOR thallium flux fluorescence; stronger effect = lower value; B-score at 10 µM; actives 1.2% (n = 310,000);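 active = ratio B-score over 3 SD below the library mean, with starting fluorescence within 5 SD of its mean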;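 also: negative B-score means less thallium flux so channel inhibition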
# KCNK3 block – human KCNK3 channel inhibitors, primary screen, CHO cells, FluxOR thallium flux, B-score; B-score at 10 µM; AID 602410, 2012; Potassium channel subfamily K member 3 (Homo sapiens), O14649; FluxOR fluorescence; stronger effect = lower value; actives 0.84% (n = 340,000);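 active = B-score under library mean minus 4 SD, starting fluorescence ratio at most library mean plus 5 SD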;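 also: more negative B-score means stronger inhibition of thallium flux through KCNK3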
# hERG rescue – hERG rescue from dofetilide block, primary screen, cell-based, CHO-hERG, FluxOR thallium flux, dofetilide IC70; Voltage-gated inwardly rectifying potassium channel KCNH2 (Homo sapiens), Q12809; activation (rescue from dofetilide block), less the hit threshold, % at 10 µM; dofetilide IC70 present; actives 0.51% (n = 310,000);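 active = activation above the mean of controls blocked by dofetilide plus 5 SD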;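 also: thallium influx through hERG after potassium depolarization seen as dye fluorescence rise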
# Starred values were filed as active, the others as inactive; i = inactive; . = no result given. Rows were chosen to be rich in hits. Some 4% of all compounds tested hit in one or more screens of this group.
SMILES,KCNQ1 inh,PHOSPHO1 inh,KCNQ1 pot,KCNK9 inh,KCNK3 block,hERG rescue
CC(C)c1ccc(C(=O)NC2=NCCS2)cc1,i,-5.7,i,i,i,-8.0
COc1ccc(N(Cc2ccccc2)S(=O)(=O)c2ccc(C)cc2)cc1,i,26.0,i,i,i,-10.0
COc1ccc(OC)c(NC(=O)c2ccc(NC(C)=O)cc2)c1,i,11.1,i,i,i,-0.2
COc1ccc(C(=O)Cn2cnc3ccccc3c2=O)c(OC)c1,i,14.7,i,i,i,-2.8
CSc1ccc(/C=C(\NC(=O)c2ccccc2)C(=O)NCCN2CCOCC2)cc1,i,26.9,i,i,i,-6.4
COc1ccc(S(=O)(=O)N(C)CC(=O)Nc2ccc(F)cc2)cc1,i,-12.2,i,i,i,5.9*
Cc1ccc(CN2CCSc3ccc(C(=O)NCc4ccco4)cc32)cc1,i,-17.9,i,-7.1*,i,-9.9
Cc1ccc(C)c(COC(=O)c2cc([N+](=O)[O-])ccc2N2CCOCC2)c1,i,.,i,i,i,-10.2
CC(C)(C)[C@H]1COC(=O)CCC/C=C/C[C@H](CC(=O)N(CCO)Cc2ccccc2)C(=O)N1,.,.,.,.,i,.
C=CCn1c2ccccc2c2nn(C)c(=S)nc21,i,10.6,i,i,i,-2.6
CCCc1nnc(NC(=O)Cn2c(=O)oc3cc(Br)ccc32)s1,.,99.8*,.,.,i,.
CC(C)CN(C(=O)COC(=O)c1ccccc1Sc1ccccc1C#N)C1CCS(=O)(=O)C1 (stereo unspecified),i,1.9,i,i,i,-2.2
Cc1cc(C)nc(NS(=O)(=O)c2ccc(NC(=O)C3(c4ccc([N+](=O)[O-])cc4)CCCC3)cc2)n1,i,-6.2,i,i,i,-5.4
Cc1ccc(SCCNC(=O)c2ccc(C)c(S(=O)(=O)Nc3cccc(C)c3)c2)cc1,i,21.5,i,i,-11.4*,-3.1
O=C(NNc1nc2c(F)cc(F)cc2s1)c1ccccc1,i,6.2,61*,i,i,-7.3
CN(CCc1ccccn1)C(=O)CCC1CCCN(C(=O)c2ccsc2)C1 (stereo unspecified),i,61.1*,i,i,i,-2.8
CC(=O)N(c1cccc(C)c1)S(=O)(=O)c1ccc(Cl)cc1,i,24.4,i,i,i,-13.6
Cc1cc(C)nc(NC(=O)CSc2nc3ccccc3o2)n1,i,69.1*,i,i,i,-10.4
COc1ccc(NC(=S)Nc2cccc([N+](=O)[O-])c2)cc1,i,24.2,i,i,i,-13.1
S=c1[nH]nc(-c2ccc3ccccc3n2)n1-c1ccc2ncccc2c1,i,74.2*,i,i,i,-9.0
N/C(Cn1cncn1)=N\NC(=O)C(=O)Nc1ccc(Cl)cc1Cl,i,60.0*,i,i,i,-11.5
Cc1cccc(CC(=O)N2CCOCC2)c1,i,23.9,i,i,i,-4.4
CS(=O)(=O)N(CC(=O)Nc1ccc2c(c1)OCO2)c1ccc2c(c1)OCO2,i,-9.4,i,i,i,-2.7
COc1ccc(S(=O)(=O)N2CCCC2C(=O)Nc2nnc(-c3cccnc3)s2)cc1 (stereo unspecified),i,16.3,i,i,i,7.5*
Oc1c(Br)cc(Br)cc1C=Nc1cccnc1,i,25.7,15*,i,i,-18.0
